Results from ChEMBL document CHEMBL5528081 (J Med Chem, 2024).
pIC50: −log10 of the molar value. Each block holds one compound with its values, some of them ahead of it.

What was measured:
[1] = Cytotoxicity against human CD4 positive T cells transduced with replication defective HIV containing GFP reporter (delta GPE) assessed as cell viability by measuring vital dye uptake incubated for 72 hrs by flow cytometric assay; format: toxicity, cell-based; details: for CC50 at 72 h: read-out: TC50
Outline: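 Primary human PBMCs, CD8-depleted, PHA-L (10 ug/mL) then IL-2 activated; donor-matched mock-transduced cells plated 1×10^5/well in R10 with IL-2 (final 50 U/mL), compounds serially diluted from DMSO stocks (top 1000 nM), 72 h.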

[2] = Inhibition of V-ATPase-dependent lysosomal acidification in human CD4 positive T cells transduced with replication defective HIV containing GFP reporter (delta GPE) assessed as fluorescence of pH-sensitive Lysotracker dye incubated for 24 hrs by flow cytometry; format: cell-based; details: CD4+ T cell
Outline: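 CD8-depleted PHA/IL-2-activated primary CD4+ T cells spinoculated with VSV-G-pseudotyped HIV ΔGPE, 48 h later plated 1×10^5/well and treated 24 h with serial dilutions (top 1000 nM, final IL-2 50 U/mL).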

[3] = Inhibition of Nef protein-dependent MHC-1 HLA-A2 down modulation in human CD4 positive T cells transduced with replication defective HIV containing GFP reporter (delta GPE) assessed as restoration of MHC-1 measured after 24 hrs by HLA-A2 staining based flow cytometry; format: cell-based, Human immunodeficiency virus, CD4+ T cell
[4] = (§1) Neutralization ratio, ratio of IC50 for Inhibition of V-ATPase-dependent lysosomal acidification in human CD4 positive T cells transduced with replication defective HIV containing GFP reporter (delta GPE) to IC50 for Inhibition of Nef protein-dependent MHC-1 HLA-A2 down modulation in human CD4 positive T cells transduced with replication defective HIV containing GFP reporter (delta GPE)
[5] = as §1, with “Therapeutic” for “Neutralization”, “Cytotoxicity against” for “Inhibition of V-ATPase-dependent lysosomal acidification in”; format: toxicity, cell-based; details: read-out: Ratio IC50
Outline: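 Primary human CD4+ T cells (PBMC, CD8-depleted, PHA then IL-2 activated) spinoculated with VSV-G-pseudotyped ΔGPE reporter; 48 h later treated with serial dilutions in R10 + 50 U/mL IL-2, top 1000 nM.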

[6] = test system: CD4+ T cell; details: Human immunodeficiency virus, dose 0.05-10 nM
[7] = Human immunodeficiency virus 1, CD4+ T cell, 24 h

pIC50 [2]: < 6.00
pIC50 [3, 7]: < 6.00
Structure (SMILES): COc1cc2c(O)c3c(c(-c4ccc5c(c4)OCO5)c2cc1OC)C(=O)OC3 [DIPHYLLIN]
IC50 at 72 h [1]: > 1000 nM

Structure (SMILES): C/C=C/[C@H]1O[C@@](O)([C@@H](C)[C@H](O)[C@H](C)[C@H]2OC(=O)/C(OC)=C/C(C)=C/[C@@H](C)[C@@H](O)[C@@H](CC)[C@@H](OC(C)=O)[C@H](C)C/C(C)=C/C=C/[C@@H]2OC)C[C@@H](O[C@H]2C[C@@H](OC(C)=O)[C@H](OC(C)=O)[C@@H](C)O2)[C@@H]1C
Ratio IC50 [4]: 3.6
selectivity ratio [5]: 1.8
pIC50 [3, 7]: 8.55

Structure (SMILES): C=C/C=C/C(=O)O[C@@H]1C[C@](O)([C@@H](C)[C@H](O)[C@H](C)[C@H]2OC(=O)/C(OC)=C/C(C)=C/[C@@H](C)[C@@H](O)[C@@H](C)C/C(C)=C/C=C/[C@@H]2OC)O[C@H](C(C)C)[C@H]1C
Ratio IC50 [4]: 1.5
selectivity ratio [5]: 1.4
pIC50 [3, 7]: 7.77

Structure (SMILES): C/C=C/C=C/[C@H]1O[C@@](O)([C@@H](C)[C@H](O)[C@H](C)[C@H]2OC(=O)/C(OC)=C/C(C)=C/[C@@H](C)[C@@H](O)[C@@H](C)C/C(C)=C/C=C/[C@@H]2OC)C[C@@H](O[C@H]2C[C@@H](O)[C@H](O)[C@@H](C)O2)[C@@H]1C
CC50 at 72 h [1]: 1.3 nM

Structure (SMILES): C/C=C/[C@H]1O[C@@](O)([C@@H](C)[C@H](O)[C@H](C)[C@H]2OC(=O)/C(OC)=C/C(C)=C/[C@@H](C)[C@@H](O)[C@@H](CC)[C@@H](O)[C@H](C)C/C(C)=C/C=C/[C@@H]2OC)C[C@@H](O[C@H]2C[C@@H](OC(C)=O)[C@H](OC(C)=O)[C@@H](C)O2)[C@@H]1C
Ratio IC50 [4]: 4.2
selectivity ratio [5]: 1.8
pIC50 [3, 7]: 9.14

Structure (SMILES): CO/C1=C\C(C)=C\[C@@H](C)[C@@H](O)[C@@H](C)C/C(C)=C/C=C/[C@H](OC)[C@@H]([C@@H](C)[C@@H](O)[C@H](C)[C@@]2(O)C[C@@H](O[C@@H]3O[C@@H](C)[C@H](O)[C@@H](O)[C@H]3OC)[C@H](C)[C@@H](C(C)C)O2)OC1=O
CC50 at 72 h [1]: 1.4 nM

Structure (SMILES): C/C=C/[C@H]1O[C@@H]([C@@H](C)[C@H](O)[C@H](C)[C@H]2OC(=O)/C(OC)=C/C(C)=C/[C@@H](C)[C@@H](O)[C@@H](CC)[C@@H](O)[C@H](C)C/C(C)=C/C=C/[C@@H]2OC)C[C@@H](O)[C@@H]1C
pIC50 [3, 7]: 8.35

Structure (SMILES): C/C=C/[C@H]1O[C@@](O)([C@@H](C)[C@H](O)[C@H](C)[C@H]2OC(=O)/C(OC)=C/C(C)=C/[C@@H](C)[C@@H](O)[C@@H](CC)[C@@H](O)[C@H](C)C/C(C)=C/C=C/[C@@H]2OC)C[C@@H](OC(C)=O)[C@@H]1C
Ratio IC50 [4]: 5.6
selectivity ratio [5]: 5.8
pIC50 [3, 7]: 8.92

Structure (SMILES): C/C=C/[C@H]1O[C@@](O)([C@@H](C)[C@H](O)[C@H](C)[C@H]2OC(=O)/C(OC)=C/C(C)=C/[C@@H](C)[C@@H](O)[C@@H](CC)[C@@H](OC(C)=O)[C@H](C)C/C(C)=C/C=C/[C@@H]2OC)C[C@@H](O[C@H]2C[C@@H](OC(C)=O)[C@H](OC(N)=O)[C@@H](C)O2)[C@@H]1C
inhibition [6]: Dose-Dependent Effect

Structure (SMILES): C/C=C/[C@H]1O[C@@H]([C@@H](C)[C@H](O)[C@H](C)[C@H]2OC(=O)/C(OC)=C/C(C)=C/[C@@H](C)[C@@H](O)[C@@H](CC)[C@@H](O)[C@H](C)C/C(C)=C/C=C/[C@@H]2O)C[C@@H](O)[C@@H]1C
pIC50 [3, 7]: 6.40

pIC50 [2]: < 6.00
pIC50 [3, 7]: < 6.00
Structure (SMILES): CC[C@H]1OC(=O)[C@H](C)[C@@H](O[C@@H]2O[C@H](C)C[C@H](N(C)C)[C@H]2O)[C@@H](C)C[C@@H](C)C(=O)/C=C/[C@H]1C
IC50 at 72 h [1]: > 1000 nM

pIC50 [2]: 5.76
pIC50 [3, 7]: 6.46
Structure (SMILES): CC[C@H]1OC(=O)C(C)C(O)[C@@H](C)C[C@@H](C)C(=O)/C=C/[C@H]1C (some centres undefined)
IC50 at 72 h [1]: 140 nM

Structure (SMILES): CO/C1=C\C(C)=C\[C@@H](C)[C@@H](O)[C@@H](C)C/C(C)=C/C=C/[C@H](OC)[C@@H]([C@@H](C)[C@@H](O)[C@H](C)[C@H]2C=C(O)[C@H](C)[C@@H](C(C)C)O2)OC1=O
Ratio IC50 [4]: 2.6
selectivity ratio [5]: 1.6
pIC50 [3, 7]: 6.85

Structure (SMILES): CO/C1=C\C(C)=C\[C@@H](C)[C@@H](O)[C@@H](C)C/C(C)=C/C=C/[C@H](OC)[C@@H]([C@@H](C)[C@@H](O)[C@H](C)[C@H]2C[C@@H](OC)[C@H](C)[C@@H](C(C)C)O2)OC1=O
Ratio IC50 [4]: 2.7
selectivity ratio [5]: 1.4
pIC50 [3, 7]: 7.70

Structure (SMILES): C/C=C/[C@H]1O[C@@](O)([C@@H](C)[C@H](O)[C@H](C)[C@H]2OC(=O)/C(OC)=C/C(C)=C/[C@@H](C)[C@@H](O)[C@@H](C)[C@@H](O)[C@H](C)C/C(C)=C/C=C/[C@@H]2OC)C[C@@H](O[C@H]2C[C@@H](OC(C)=O)[C@H](OC(N)=O)[C@@H](C)O2)[C@@H]1C
Ratio IC50 [4]: 21
selectivity ratio [5]: 8
pIC50 [3, 7]: 9.18

Structure (SMILES): CO/C1=C\C(C)=C\[C@@H](C)[C@@H](O)[C@@H](C)C/C(C)=C/C=C/[C@H](OC)[C@@H]([C@@H](C)[C@@H](O)[C@H](C)[C@@]2(O)C[C@@H](OC(=O)c3ccccc3)[C@H](C)[C@@H](C(C)C)O2)OC1=O
pIC50 [2]: 6.89

Structure (SMILES): CCCCC(=O)O[C@@H]1C[C@](O)([C@@H](C)[C@H](O)[C@H](C)[C@H]2OC(=O)/C(OC)=C/C(C)=C/[C@@H](C)[C@@H](O)[C@@H](C)C/C(C)=C/C=C/[C@@H]2OC)O[C@H](C(C)C)[C@H]1C
Ratio IC50 [4]: 1.5
selectivity ratio [5]: 1.4
pIC50 [3, 7]: 7.43

Structure (SMILES): C/C=C/[C@H]1O[C@@](O)([C@@H](C)[C@H](O)[C@H](C)[C@H]2OC(=O)/C(OC)=C/C(C)=C/[C@@H](C)[C@@H](O)[C@@H](CC)[C@@H](OC(C)=O)[C@H](C)C/C(C)=C/C=C/[C@@H]2OC)C[C@@H](OC(C)=O)[C@@H]1C
Ratio IC50 [4]: 5.4
selectivity ratio [5]: 2.5
pIC50 [3, 7]: 8.44

Structure (SMILES): CO/C1=C\C(C)=C\[C@@H](C)C(=O)[C@@H](C)C/C(C)=C/C=C/[C@H](OC)[C@@H]([C@@H](C)[C@@H](O)[C@H](C)[C@@]2(O)C[C@@H](O)[C@H](C)[C@@H](C(C)C)O2)OC1=O
pIC50 ([3]; cd4+ t cell): < 6.00

pIC50 [2]: < 6.00
pIC50 [3, 7]: < 6.00
Structure (SMILES): CO[C@H]1/C=C/O[C@@]2(C)Oc3c(C)c(O)c4c(O)c(c(/C=N/N5CCN(C)CC5)c(O)c4c3C2=O)NC(=O)/C(C)=C\C=C\[C@H](C)[C@H](O)[C@@H](C)[C@@H](O)[C@@H](C)[C@H](OC(C)=O)[C@@H]1C [RIFAMPIN]
IC50 at 72 h [1]: > 1000 nM

Structure (SMILES): CCCCCCCCC(=O)O[C@@H]1C[C@](O)([C@@H](C)[C@H](O)[C@H](C)[C@H]2OC(=O)/C(OC)=C/C(C)=C/[C@@H](C)[C@@H](O)[C@@H](C)C/C(C)=C/C=C/[C@@H]2OC)O[C@H](C(C)C)[C@H]1C
Ratio IC50 [4]: 1.2
selectivity ratio [5]: 1.1
pIC50 [3, 7]: 6.89

Structure (SMILES): CO/C1=C\C(C)=C\[C@@H](C)[C@@H](O)[C@@H](C)C/C(C)=C/C=C/[C@H](OC)[C@@H]([C@@H](C)[C@@H](O)[C@H](C)[C@@]2(OC)C[C@@H](O)[C@H](C)[C@@H](C(C)C)O2)OC1=O
Ratio IC50 [4]: 2.3
selectivity ratio [5]: 1.2
pIC50 [3, 7]: 7.92

Structure (SMILES): CO/C1=C\C(C)=C\[C@@H](C)[C@@H](O)[C@@H](C)C/C(C)=C/C=C/[C@H](OC)[C@@H]([C@@H](C)[C@@H](O)[C@H](C)[C@H]2C[C@@H](O)[C@H](C)[C@@H](C(C)C)O2)OC1=O
Ratio IC50 [4]: 4.1
selectivity ratio [5]: 1.4
pIC50 [3, 7]: 7.47

Structure (SMILES): CO/C1=C\C(C)=C\[C@@H](C)C(=O)[C@@H](C)C/C(C)=C/C=C/[C@H](OC)[C@@H]([C@@H](C)[C@@H](O)[C@H](C)[C@@]2(O)CC(=O)[C@H](C)[C@@H](C(C)C)O2)OC1=O
pIC50 ([3]; cd4+ t cell): < 6.00

Structure (SMILES): C/C=C/[C@H]1O[C@@](O)([C@@H](C)[C@H](O)[C@H](C)[C@H]2OC(=O)/C(OC)=C/C(C)=C/[C@@H](C)[C@@H](O)[C@@H](CC)[C@@H](O)[C@H](C)C/C(C)=C/C=C/[C@@H]2OC)C[C@@H](O[C@H]2C[C@@H](O)[C@H](OC(N)=O)[C@@H](C)O2)[C@@H]1C
inhibition [6]: Dose-Dependent Effect

Structure (SMILES): CNC(=O)O[C@@H](CC(C)C)c1nc([C@H]2OC(=O)/C(C)=C/C/C(C)=C/[C@@H](O)[C@@H](C)\C=C(C)/C=C(C)\C=C\[C@@H](O)[C@H](C)[C@H](OC)/C(C)=C/C=C/[C@@H]2C)cs1 [ARCHAZOLID A]
pIC50 ([3]; cd4+ t cell): 9.33

Structure (SMILES): C/C=C/[C@H]1O[C@@](O)([C@@H](C)[C@H](O)[C@H](C)[C@H]2OC(=O)/C(OC)=C/C(C)=C/[C@@H](C)[C@@H](O)[C@@H](CC)[C@@H](O)[C@H](C)C/C(C)=C/C=C/[C@@H]2OC)C[C@@H](O[C@H]2C[C@@H](OC(C)=O)[C@H](OC(N)=O)[C@@H](C)O2)[C@@H]1C
selectivity ratio [5]: 8.5
